The source of these data is ChEMBL document CHEMBL1926593, “Studies on the synthesis and antibacterial activity of 3,6-disubstituted 1,2,4-triazolo[3,4-b]1,3,4-thiadiazoles” (2012).

The structures appear in SMILES notation. In brackets after ≈: the same amount, converted by molar mass. Activity calls are given as the source filed them. The calls are words filed in the database; no cut-off is given here.

For one test, the system named is Micrococcus luteus. The test is described as follows: Antibacterial activity against drug-sensitive Micrococcus luteus ATCC 10240 by broth microdilution method. The class given is functional. The procedure, abridged: (§1)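 Broth microdilution per CLSI recommendation. MIC is the lowest concentration with no visible growth. MBC is the lowest concentration giving >99.9% reduction in CFU of the initial inoculum. Ampicillin, cefuroxime and vancomycin served as reference agents.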

Test [1] concerns Staphylococcus aureus. The test is described as follows: Antibacterial activity against methicillin-resistant Staphylococcus aureus ATCC 14001 by broth microdilution method. Type of test: functional. Summed up:
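Broth microdilution following CLSI recommendations. MIC was read as the lowest concentration giving no visible growth. Ampicillin, cefuroxime and vancomycin were the reference antibacterials.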

Test [2] has as its system Staphylococcus aureus. The test is described as follows: Ratio of MBC to MIC for methicillin-resistant Staphylococcus aureus ATCC 14001. Type of test: functional. The procedure, abridged: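 Broth microdilution following CLSI recommendations. MIC was the lowest concentration with no visible growth. MBC was the lowest concentration giving a >99.9% reduction in CFU relative to the initial inoculum. The ratio was taken from these two values.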

Test [3] has as its system Staphylococcus aureus. The test can be described thus: Antibacterial activity against drug-sensitive Staphylococcus aureus ATCC 25923 by broth microdilution method. The class given is functional. The procedure, abridged:
as §1

Test [4] has as its system Staphylococcus aureus. The test is described as follows: Antibacterial activity against drug-sensitive Staphylococcus aureus ATCC 6538 by broth microdilution method. Type of test: functional. The procedure, abridged: as §1
Test [5] deals with Staphylococcus epidermidis. The test is described as follows: Antibacterial activity against drug-sensitive Staphylococcus epidermidis ATCC 12228 by broth microdilution method. Type of test: functional. The procedure, abridged: as §1
In test [6] the test system is Bacillus subtilis. The test is described as follows: Antibacterial activity against drug-sensitive Bacillus subtilis ATCC 6633 by broth microdilution method. The class given is functional. Summed up:
as §1

Test [7] deals with Bacillus cereus. The test is described as follows: Antibacterial activity against drug-sensitive Bacillus cereus ATCC 10876 by broth microdilution method. Type of test: functional. The procedure, abridged:
as §1

For test [8], the system named is Bacillus subtilis. The test is described as follows: Ratio of ampicillin MIC to compound MIC for drug-sensitive Bacillus subtilis ATCC 6633 by broth microdilution method. The class given is functional.
Test [9] deals with Bacillus cereus. The test can be described thus: Ratio of ampicillin MIC to compound MIC for drug-sensitive Bacillus cereus ATCC 10876 by broth microdilution method. Type of test: functional.
Test [10] deals with Bacillus cereus. The test can be described thus: Ratio of cefuroxime MIC to compound MIC for drug-sensitive Bacillus cereus ATCC 10876 by broth microdilution method. Type of test: functional.
Another test relates to Escherichia coli. The test is described as follows: Antibacterial activity against drug-sensitive Escherichia coli ATCC 25922 by broth microdilution method. The class given is functional, organism-based. Summed up:
as §1

The next test relates to Klebsiella pneumoniae. The test is described as follows: Antibacterial activity against drug-sensitive Klebsiella pneumoniae ATCC 13883 by broth microdilution method. Type of test: functional, organism-based. Summed up: as §1
In a further test the test system is Proteus mirabilis. The test can be described thus: Antibacterial activity against drug-sensitive Proteus mirabilis ATCC 12453 by broth microdilution method. The class given is functional, organism-based. The procedure, abridged:
as §1

The subject of a further test is Pseudomonas aeruginosa. The test can be described thus: Antibacterial activity against drug-sensitive Pseudomonas aeruginosa ATCC 9027 by broth microdilution method. The class given is functional, organism-based. The procedure, abridged:
as §1

As for `CN[C@H](CC(C)C)C(=O)N[C@H]1C(=O)N[C@@H](CC(N)=O)C(=O)N[C@H]2C(=O)N[C@H]3C(=O)N[C@H](C(=O)N[C@H](C(=O)O)c4cc(O)cc(O)c4-c4cc3ccc4O)[C@H](O)c3ccc(c(Cl)c3)Oc3cc2cc(c3O[C@@H]2O[C@H](CO)[C@@H](O)[C@H](O)[C@H]2O[C@H]2C[C@](C)(N)[C@H](O)[C@H](C)O2)Oc2ccc(cc2Cl)[C@H]1O` [VANCOMYCIN], the MBC with Micrococcus luteus worked out at 0.49 µg/mL (≈ 0.338 µM); against Staphylococcus aureus [1], 3.91 µg/mL (≈ 2.7 µM); against Staphylococcus aureus [3] it was 7.81 µg/mL (≈ 5.39 µM); against Staphylococcus aureus [4], 1.95 µg/mL (≈ 1.35 µM); in test [5], 1.95 µg/mL (≈ 1.35 µM); against Bacillus subtilis [6], 0.49 µg/mL (≈ 0.338 µM). The same compound came in with an MBC in the test on Bacillus cereus [7] of 31.2 µg/mL (≈ 21.6 µM). Moreover, the MIC against Micrococcus luteus came to 0.25 µg/mL (≈ 0.173 µM); with Staphylococcus aureus [1], 0.98 µg/mL (≈ 0.676 µM); in the test with Staphylococcus aureus [3], 0.98 µg/mL (≈ 0.676 µM); with Staphylococcus aureus [4], 0.49 µg/mL (≈ 0.338 µM); in test [5] it was 0.98 µg/mL (≈ 0.676 µM); against Bacillus subtilis [6], 0.25 µg/mL (≈ 0.173 µM). Besides, 0.98 µg/mL (≈ 0.676 µM) was the least that counted as inhibitory against Bacillus cereus [7] (MIC). Further, the Ratio in the test on Staphylococcus aureus [2] worked out at 4.

Regarding `Clc1ccc(Nc2nn3c(-c4cccc(Cl)c4)nnc3s2)cc1`, the MBC in the test on Micrococcus luteus was found to be 3.91 µg/mL (≈ 10.8 µM); in the test on Staphylococcus aureus [1] it was 62.5 µg/mL (≈ 173 µM); in the test on Staphylococcus aureus [3], 31.2 µg/mL (≈ 86.3 µM); with Staphylococcus aureus [4], 31.2 µg/mL (≈ 86.3 µM); in [5], 3.91 µg/mL (≈ 10.8 µM); in the test on Bacillus subtilis [6], 1.95 µg/mL (≈ 5.38 µM). In the test on Bacillus cereus [7], this compound returned an MBC of 15.6 µg/mL (≈ 43.1 µM). For the same compound, the MIC amounted to 3.91 µg/mL (≈ 10.8 µM) in the test with Micrococcus luteus; 0.98 µg/mL (≈ 2.71 µM) against Staphylococcus aureus [1]; 1.95 µg/mL (≈ 5.38 µM) in the test with Staphylococcus aureus [3]; 0.49 µg/mL (≈ 1.35 µM) in the test on Staphylococcus aureus [4]; 0.98 µg/mL (≈ 2.71 µM) in test [5]; 1.95 µg/mL (≈ 5.38 µM) in the test with Bacillus subtilis [6]. Further, the MIC in the test with Bacillus cereus [7] came to 7.81 µg/mL (≈ 21.6 µM). For the same compound, the Ratio in the test on Staphylococcus aureus [2] was 64; with Bacillus subtilis [8] it was 8; in the test with Bacillus cereus [9], 8; in the test on Bacillus cereus [10], 4. Moreover, the result in the test on Escherichia coli, in the test with Klebsiella pneumoniae, in the test with Proteus mirabilis and in the test with Pseudomonas aeruginosa was inactive.

`Clc1cccc(-c2nnc3sc(Nc4ccc(Br)cc4)nn23)c1`: the MBC in the test with Micrococcus luteus stood at 3.91 µg/mL (≈ 9.61 µM); against Staphylococcus aureus [1], 125 µg/mL (≈ 307 µM); against Staphylococcus aureus [3] it was 31.2 µg/mL (≈ 76.8 µM); in the test with Staphylococcus aureus [4], 31.2 µg/mL (≈ 76.8 µM); in test [5], 3.91 µg/mL (≈ 9.61 µM); against Bacillus subtilis [6], 1.95 µg/mL (≈ 4.79 µM). Besides, in the test with Bacillus cereus [7], the MBC was 31.2 µg/mL (≈ 76.8 µM). Moreover, the MIC against Micrococcus luteus turned out to be 3.91 µg/mL (≈ 9.61 µM); against Staphylococcus aureus [1], 0.98 µg/mL (≈ 2.41 µM); in the test on Staphylococcus aureus [3], 0.98 µg/mL (≈ 2.41 µM); in the test with Staphylococcus aureus [4], 0.49 µg/mL (≈ 1.2 µM); in test [5] it was 0.98 µg/mL (≈ 2.41 µM); against Bacillus subtilis [6] it was 1.95 µg/mL (≈ 4.79 µM). Also, in the test with Bacillus cereus [7], the lowest concentration to inhibit growth (MIC) was 15.6 µg/mL (≈ 38.4 µM). In addition, the results for the Ratio in the test on Staphylococcus aureus [2], in the test on Bacillus cereus [9] and in the test on Bacillus cereus [10] were 128, 4 and 2, respectively. For the same compound, the result in the test on Escherichia coli, in the test with Klebsiella pneumoniae, in the test with Proteus mirabilis and in the test with Pseudomonas aeruginosa was inactive.

For the compound `Clc1ccc(Nc2nn3c(-c4ccccc4)nnc3s2)cc1`, the MBC against Micrococcus luteus was 15.6 µg/mL (≈ 47.7 µM); against Staphylococcus aureus [1], 62.5 µg/mL (≈ 191 µM); in the test with Staphylococcus aureus [3], 31.2 µg/mL (≈ 95.3 µM); against Staphylococcus aureus [4], 31.2 µg/mL (≈ 95.3 µM); in test [5], 3.91 µg/mL (≈ 11.9 µM); in the test on Bacillus subtilis [6] it was 7.81 µg/mL (≈ 23.8 µM). In the test with Bacillus cereus [7], this compound had an MBC of 15.6 µg/mL (≈ 47.7 µM). Moreover, the MIC with Micrococcus luteus was 7.81 µg/mL (≈ 23.8 µM); in the test with Staphylococcus aureus [1], 1.95 µg/mL (≈ 5.95 µM); against Staphylococcus aureus [3], 3.91 µg/mL (≈ 11.9 µM); with Staphylococcus aureus [4], 15.6 µg/mL (≈ 47.7 µM); in test [5], 0.98 µg/mL (≈ 2.99 µM); with Bacillus subtilis [6] it was 1.95 µg/mL (≈ 5.95 µM). In addition, in the test with Bacillus cereus [7], the MIC turned out to be 15.6 µg/mL (≈ 47.7 µM). The Ratio was determined as 32 in the test on Staphylococcus aureus [2], 8 in the test on Bacillus subtilis [8], 4 with Bacillus cereus [9] and 2 in the test with Bacillus cereus [10]. Also, the outcome in the test with Escherichia coli, in the test with Klebsiella pneumoniae, in the test with Proteus mirabilis and in the test with Pseudomonas aeruginosa was inactive.

Consider `CO/N=C(\C(=O)N[C@@H]1C(=O)N2C(C(=O)O)=C(COC(N)=O)CS[C@H]12)c1ccco1` [CEFUROXIME], for which the MIC stood at 0.98 µg/mL (≈ 2.31 µM) with Micrococcus luteus; 0.49 µg/mL (≈ 1.15 µM) in the test with Staphylococcus aureus [3]; 0.98 µg/mL (≈ 2.31 µM) against Staphylococcus aureus [4]; 0.24 µg/mL (≈ 0.566 µM) in test [5]; 15.6 µg/mL (≈ 36.8 µM) against Bacillus subtilis [6]; 31.2 µg/mL (≈ 73.6 µM) against Bacillus cereus [7].
